# Columns and labels:
# [1] = Intestinal lymphatic transport inhibition study; type: in vivo, rats; conditions: CHX 3.0 mg/kg i.p. 1 h before, oral 10 mg/kg DHA
# Procedure, shortened: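 Male Sprague-Dawley rats (200 ± 20 g) given cycloheximide 3.0 mg/kg i.p. to block chylomicron secretion. One hour later, oral DHA suspension or liposomal DHA at 10 mg/kg DHA equivalent. Plasma DHA quantified by validated HPLC‒MS/MS after ether extraction, with artemisinin as internal standard. Means ± SD, n = 4.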
# [2] = In vitro release assay; type: physicochemical; conditions: 37°C
# Procedure, shortened: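 Dynamic dialysis, bag MWCO 8–14 kDa. Liposomal DHA, or DHA dispersed in 0.5% w/v carboxymethyl cellulose sodium as control. Incubated in SGF (pH 1.2) for 2 h, then SIF (pH 6.8) for 22 h, at 37 ± 0.5°C with shaking at 150 rpm. Medium sampled at 0.5–24 h and replaced with fresh medium. DHA measured by UV‒Vis after treatment in 2% NaOH:ethanol (4:1, v/v) at 60°C for 30 min; absorbance at 238 nm.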
# [3] = Biodistribution in mesenteric lymph nodes after oral administration; type: in vivo, mice
# Procedure, shortened: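 Male ICR mice (20 ± 2 g), acclimatised 1 week. Single oral dose of 4 mg/kg DiR as free-dye solution or liposomes (dye at 8% w/w in lipid). Mice killed at 1, 2, 4 and 6 h; intestinal tracts and MLNs excised for ex vivo fluorescence imaging (means ± SD, n = 3). Dil formulations given orally at 4 mg/kg; MLNs examined by CLSM at 4 h.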
structure (smiles),measurement,setting,value
"C[C@H]1[C@@H](O)O[C@@H]2O[C@@]3(C)CC[C@H]4[C@H](C)CC[C@@H]1[C@@]24OO3 [DHA, Dihydroartemisinin]",decrease of AUC0~8 of DHA in CHX pretreated rats,[1],little influence
same,decrease of Cmax of DHA in CHX pretreated rats,[1],little influence
same,cumulative release rate of DHA at 12 h,[2]; SGF 2 h then SIF,94.29%
same,DHA released during the first 2 h in SGF,"[2]; SGF pH 1.2, 2 h",more than 65%
"CCCCCCCCCCCCCCCCCCN1/C(=C/C=C/C=C/C=C/C2=[N+](CCCCCCCCCCCCCCCCCC)c3ccccc3C2(C)C)C(C)(C)c2ccccc21.[I-] [free DiR, 1,1’-dioctadecyl-3,3,3’,3’-tetramethylindotricarbocyaine iodide]",accumulation / fluorescence signal in the MLNs (ex vivo imaging),[3]; oral 4 mg/kg DiR,rare fluorescence signal
"CCCCCCCCCCCCCCCCCCN1/C(=C/C=C/C2=[N+](CCCCCCCCCCCCCCCCCC)c3ccccc3C2(C)C)C(C)(C)c2ccccc21.[O-][Cl+3]([O-])([O-])[O-] [free Dil, 1,1’-Dioctadecyl-3,3,3’,3’-tetramethylindocarbocyanine perchlorate]",red fluorescence signal in the MLNs (CLSM),"[3]; oral 4 mg/kg Dil, 4 h",negligible

# Source: paper PMC11164214 (International Journal of Nanomedicine, 2024)
